In the library only some 4.3% were active in any assay of this set; here they are far more common.
AHR act: AHR activators, primary screen, cell-based, luminescence, luciferase reporter, human. Aryl hydrocarbon receptor (Homo sapiens), P35869. AHR-responsive luciferase reporter cells. activation, % at 5 µM. 320,000 tested, 2.5% active; in the data active = activation above about 47%;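 note: 0% = vehicle wells and 100% = reference agonist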
Target sequence (P35869 whole entry, looked up): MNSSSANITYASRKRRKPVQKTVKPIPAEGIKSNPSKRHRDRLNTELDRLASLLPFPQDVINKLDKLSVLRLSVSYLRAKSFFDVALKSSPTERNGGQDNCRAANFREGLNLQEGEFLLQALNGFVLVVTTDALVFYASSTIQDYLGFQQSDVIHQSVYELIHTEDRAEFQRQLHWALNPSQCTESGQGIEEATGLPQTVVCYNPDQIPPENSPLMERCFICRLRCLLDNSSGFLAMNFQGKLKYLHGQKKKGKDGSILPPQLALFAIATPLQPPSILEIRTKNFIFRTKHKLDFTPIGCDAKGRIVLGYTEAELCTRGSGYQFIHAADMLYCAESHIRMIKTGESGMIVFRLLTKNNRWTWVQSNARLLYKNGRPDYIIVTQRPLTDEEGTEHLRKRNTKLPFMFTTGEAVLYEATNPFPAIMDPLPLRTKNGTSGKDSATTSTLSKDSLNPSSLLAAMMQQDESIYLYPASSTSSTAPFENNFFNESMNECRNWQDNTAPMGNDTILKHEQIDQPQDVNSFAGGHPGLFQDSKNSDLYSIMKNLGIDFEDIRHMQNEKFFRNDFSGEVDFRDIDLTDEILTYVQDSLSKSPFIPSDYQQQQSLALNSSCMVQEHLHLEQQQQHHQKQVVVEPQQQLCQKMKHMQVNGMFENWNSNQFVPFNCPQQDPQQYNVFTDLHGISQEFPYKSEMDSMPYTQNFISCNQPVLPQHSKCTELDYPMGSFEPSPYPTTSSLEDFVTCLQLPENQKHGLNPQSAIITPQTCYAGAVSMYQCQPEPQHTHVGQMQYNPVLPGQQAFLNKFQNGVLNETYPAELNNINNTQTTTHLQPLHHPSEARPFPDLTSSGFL
SR-BI DiI-HDL act: activators of SR-BI mediated DiI-HDL uptake, primary screen, ldlA[mSR-BI] CHO cells, DiI fluorescence; 320,000 tested, 0.096% active; 3 h; 100 = double the neutral-control signal; activation, % at 12.5 µM; AID 504775, 2011;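 active = mean replicate activation of at least 60% and every replicate at or above 60%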;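 note: 0% = median plate neutral-control signal and 100% = twice that signal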
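Assay system: CHO ldlA[mSR-BI] cells, LDL receptor-null, SR-BI overexpressing; medium: Ham's F12 with 0.5% BSA, HEPES 25 mM, pH 7.4; also added: DiI-HDL 10 µg/mL; timing: 3 h uptake period with compound, 37 °C; signal: DiI fluorescence, bottom read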
SR-BI HDL uptake: inhibitors of SR-BI mediated HDL lipid uptake, primary screen, ldlA[mSR-BI] cells, fluorescence, single point | ldlA[mSR-BI] CHO cells, DiI-HDL uptake fluorescence, 3 h | AID 488896, 2010 | 320,000 tested, 0.96% active | inhibition, % at 12.5 µM | Scavenger receptor class B member 1 (Mus musculus), Q61009;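 active = mean replicate inhibition of at least 70% and a set share of replicates each scoring 70 or more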;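 note: 0% = median of neutral control wells and 100% = median of positive control wells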
CR mimetic SO: reduction of superoxide in aged yeast, primary screen, HTS; 330,000 tested, 0.18% active; S. cerevisiae aged cells, superoxide DHE fluorescence; stronger effect = lower value; superoxide response (% of plate mean), % at 10 µM;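 active = superoxide response under a set limit, about three screen SD below normal, cut at about 65% in these data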;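 note: yeast aged for seven days with compound at 30 °C before DHE staining; 100% = average MFI of all compound-treated wells on the plate with controls excluded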
SMARCA2 act: SMARCA2 (BRM) function activators, primary screen, cell-based, luminescence, high throughput. MG213 cells, MMTV-luciferase reporter, dexamethasone, overnight. activation, % at 9.1 µM. 370,000 tested, 1% active; in the data active = activation above about 7.8%;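 note: 0% = vehicle wells and 100% = reference activator wells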
Lipid droplet: inhibitors of hepatocyte lipid droplet formation, primary screen, imaging, high-throughput imaging, BODIPY stain; AML12 mouse hepatocytes, oleate lipid droplets; inhibition, % at 6.5 µM; 240,000 tested, 0.4% active;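 active = lipid droplet intensity inhibited by at least 50%, with more than 500 cells counted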
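Assay system: AML12 hepatocytes (mouse); Probe or stimulus: oleic acid at 100 µM to induce lipid droplet formation; Dosing: compound at 6.5 µM only; Schedule: compound with oleate, overnight; Detection: fluorescence imaging, 20x objective, two fields per well; Measure: % inhibition of lipid droplet signal.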
Active calls of the source: *.

What do the screens show for `COc1ccc(NC(=O)C(=O)c2cn(CC(=O)N3CCCC3)c3ccccc23)c(OC)c1`?
AHR act: 0; SR-BI DiI-HDL act: -72; SR-BI HDL uptake: 72*; CR mimetic SO: 104; SMARCA2 act: -3; Lipid droplet: -3

How did CCOC(=O)CCSc1nc(-c2ccc3c(c2)OCO3)cc(C(F)(F)F)c1C#N do in these assays?
AHR act: 6; SR-BI DiI-HDL act: -31; SR-BI HDL uptake: 31; CR mimetic SO: 106; SMARCA2 act: -3

How did O=C1c2ccccc2C(=O)N1OCc1ccc(Cl)cc1 do in these assays?
AHR act: 51*; SR-BI DiI-HDL act: -2; SR-BI HDL uptake: 2; CR mimetic SO: 106; SMARCA2 act: -2; Lipid droplet: -13

How did CCN1C(=O)/C(=C2/Sc3ccccc3N2CC)S/C1=N\c1ncn[nH]1 do in these assays?
AHR act: 7; SR-BI DiI-HDL act: -74; SR-BI HDL uptake: 74*; CR mimetic SO: 106; SMARCA2 act: 7; Lipid droplet: 6

What do the screens show for `COc1ccc(OC)c2sc(NC(=O)c3ccc(Br)s3)nc12`?
AHR act: 25; SR-BI DiI-HDL act: 13; SR-BI HDL uptake: -13; CR mimetic SO: 108; SMARCA2 act: 0; Lipid droplet: 17

How did COc1ccc(NC(=O)Nc2cc3oc4ccccc4c3cc2OC)cc1 do in these assays?
AHR act: 74*; SR-BI DiI-HDL act: -98; SR-BI HDL uptake: 98*; CR mimetic SO: 111; SMARCA2 act: -3

Results for CCCNc1nc(Nc2ccc(C)cc2)nc(N2CCCC2)n1 ?
AHR act: 50*; SR-BI DiI-HDL act: -16; SR-BI HDL uptake: 16; CR mimetic SO: 101; Lipid droplet: 13

Results for O=C1CCCc2oc3c(cc(NS(=O)(=O)c4ccc5c6c(cccc46)C(=O)N5)c4ccccc43)c21 ?
AHR act: 54*; CR mimetic SO: 108; SMARCA2 act: -1; Lipid droplet: -2

What do the screens show for `Cc1ccc(-c2nc3ccccc3c(=O)n2NC(=O)c2cccs2)cc1`?
AHR act: 52*; SR-BI DiI-HDL act: -19; SR-BI HDL uptake: 19; CR mimetic SO: 108; SMARCA2 act: -4; Lipid droplet: -5

What do the screens show for `COc1ccc(CCNC(=O)CCS(=O)(=O)c2ccc(C)cc2)cc1OC`?
AHR act: -1; SR-BI DiI-HDL act: 9; SR-BI HDL uptake: -9; CR mimetic SO: 88; SMARCA2 act: -1; Lipid droplet: 3

Results for Cc1nn(C)c(C(=O)NC(=S)Nc2ccccc2O)c1Cl ?
AHR act: 54*; SR-BI DiI-HDL act: 15; SR-BI HDL uptake: -15; CR mimetic SO: 98; SMARCA2 act: -3; Lipid droplet: -9

Results for CSCCNC(=O)Nc1c(-c2c(Cl)cccc2Cl)noc1C ?
AHR act: 1; SR-BI DiI-HDL act: 142*; SR-BI HDL uptake: -142; CR mimetic SO: 86; SMARCA2 act: -9; Lipid droplet: -3

How did N#Cc1nc(COc2ccccc2F)oc1NCCCn1ccnc1 do in these assays?
AHR act: 71*; SR-BI DiI-HDL act: -1; SR-BI HDL uptake: 1; CR mimetic SO: 87; SMARCA2 act: 4

Results for O=S1(=O)N[C@@H](Cc2ccccc2)COc2cc(NC3CC3)ccc21 ?
SMARCA2 act: 2

How did CCN(CC)c1ccc2cc(-c3nc4ccccc4[nH]3)c(=O)oc2c1 do in these assays?
AHR act: 7; SR-BI DiI-HDL act: -24; SR-BI HDL uptake: 24; CR mimetic SO: 108; Lipid droplet: -6

Results for CN1/C(=C\C(=O)C(F)F)C(C)(C)c2ccccc21 ?
AHR act: -1; SR-BI DiI-HDL act: 25; SR-BI HDL uptake: -25; CR mimetic SO: 113; SMARCA2 act: -1; Lipid droplet: 4

What do the screens show for `COC(=O)c1sccc1NC(=O)c1ccc2c(c1)OCO2`?
AHR act: 8; SR-BI DiI-HDL act: -15; SR-BI HDL uptake: 15; CR mimetic SO: 98; SMARCA2 act: -2; Lipid droplet: -11

What do the screens show for `COc1ccccc1CCn1cnc(-c2cccc(F)c2)c1C(C)C`?
SMARCA2 act: -7

How did N=c1oc2ccccc2cc1-c1nc(-c2ccccc2)cs1 do in these assays?
AHR act: 59*; SR-BI DiI-HDL act: 1; SR-BI HDL uptake: -1; CR mimetic SO: 86; SMARCA2 act: 1; Lipid droplet: 19

What do the screens show for `CCN(C(=O)C1CCN(c2ncccn2)CC1)c1ccccc1`?
SMARCA2 act: 3

What do the screens show for `CCCC(=O)Nc1ccc(N2CCN(S(C)(=O)=O)CC2)cc1`?
AHR act: 1; SR-BI DiI-HDL act: 21; SR-BI HDL uptake: -21; CR mimetic SO: 80; SMARCA2 act: 8.4*; Lipid droplet: 0

Results for CC(=O)c1coc2c1cc(O)c1ccccc12 ?
AHR act: -5; SR-BI DiI-HDL act: -5; SR-BI HDL uptake: 5; CR mimetic SO: 91; SMARCA2 act: 0

Results for Cc1ccc(-n2c(SCC(=O)N/N=C/c3c(C)nn(-c4ccccc4)c3C)nc3ccccc3c2=O)cc1 ?
AHR act: 6; SR-BI DiI-HDL act: -49; SR-BI HDL uptake: 49; CR mimetic SO: 102; SMARCA2 act: -4; Lipid droplet: -43

What do the screens show for `O=C(/C(=C(\[O-])c1ccccc1)[n+]1ccc2ccccc2c1)c1ccccc1`?
AHR act: 37; SR-BI DiI-HDL act: 14; SR-BI HDL uptake: -14; CR mimetic SO: 95; SMARCA2 act: -1; Lipid droplet: 6

What do the screens show for `F[B-](F)(F)c1cncnc1`?
SMARCA2 act: 2

How did CCOc1cc(C(=O)Nc2ccccc2N2CCOCC2)ccc1OCC(=O)N1CCCCC1 do in these assays?
AHR act: 0; SR-BI DiI-HDL act: -46; SR-BI HDL uptake: 46; CR mimetic SO: 94; SMARCA2 act: -5; Lipid droplet: 4

What do the screens show for `CCOC(=O)c1cc(-c2ccc(OC)cc2)nc2c1c(C)nn2CCC#N`?
AHR act: -2; SR-BI DiI-HDL act: -74; SR-BI HDL uptake: 74*; CR mimetic SO: 102; SMARCA2 act: -3; Lipid droplet: 13

How did Cc1ccccc1-n1c(SCC(=O)NCC2CCCO2)nc2c([nH]c3ccccc32)c1=O (configuration not stated) do in these assays?
AHR act: 14; SR-BI DiI-HDL act: 11; SR-BI HDL uptake: -11; CR mimetic SO: 100; SMARCA2 act: 2; Lipid droplet: -1

Results for COc1ccc(-c2nc(NC(=O)c3ccc(OCC(=O)N4CCOCC4)c(OC)c3)sc2C)cc1 ?
AHR act: 1; SR-BI DiI-HDL act: -71; SR-BI HDL uptake: 71*; CR mimetic SO: 107; SMARCA2 act: -1; Lipid droplet: 96*

Results for O=C(Nc1ccc(F)cc1)OCc1cn(Cc2ccccc2C(F)(F)F)nn1 ?
SMARCA2 act: -2

How did Cn1ncc(Cl)c1C(=O)Nc1cc(C(F)(F)F)ccc1F do in these assays?
AHR act: 78*; SR-BI DiI-HDL act: -1; SR-BI HDL uptake: 1; CR mimetic SO: 88; SMARCA2 act: -1; Lipid droplet: 16

High-throughput results deposited in PubChem BioAssay by several laboratories.
